The record followed here is ChEMBL document CHEMBL1142536, “Synthesis of triazole-linked beta-C-glycosyl dimers as inhibitors of PTP1B” (Bioorg Med Chem, 2008).

One may read the IC50 as the concentration that inhibits the measured activity by half. For orientation: inhibition means the relative decrease from the control value, in per cent.

Assay [1] concerns the target T1, Tyrosine-protein phosphatase non-receptor type 1 (Homo sapiens, UniProt P18031).
T1 sequence (P18031 whole entry): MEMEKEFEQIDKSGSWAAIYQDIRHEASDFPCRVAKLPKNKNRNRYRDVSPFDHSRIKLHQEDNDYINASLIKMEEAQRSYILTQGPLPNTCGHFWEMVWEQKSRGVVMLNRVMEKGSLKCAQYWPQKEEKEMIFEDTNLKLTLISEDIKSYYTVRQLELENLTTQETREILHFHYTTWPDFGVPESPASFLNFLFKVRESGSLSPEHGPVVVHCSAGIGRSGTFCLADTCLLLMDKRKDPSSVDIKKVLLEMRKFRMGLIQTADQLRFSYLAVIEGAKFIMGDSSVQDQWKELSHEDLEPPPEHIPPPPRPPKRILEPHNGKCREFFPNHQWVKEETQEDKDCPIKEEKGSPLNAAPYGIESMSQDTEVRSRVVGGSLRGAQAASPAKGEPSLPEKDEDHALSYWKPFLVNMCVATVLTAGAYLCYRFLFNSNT
As to the kind of experiment: Inhibition of human recombinant PTP1B catalytic domain. The procedure, abridged:
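Recombinant human PTP1B catalytic domain, 30 nM, with 2 mM pNPP substrate in 50 mM MOPS pH 6.5 at 30 °C. pNP release read continuously at 405 nm for 2 min. Initial rate comes from the early linear part of the curve. Inhibitors diluted around the estimated IC50. IC50 from nonlinear fit of % inhibition vs [I] with a Hill coefficient term.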

For assay [2], the target named is T2, Tyrosine-protein phosphatase non-receptor type 1 (Homo sapiens) (UniProt P18031).
T2 sequence (whole entry): T1 sequence (P18031 whole entry)
Description: Inhibition of human recombinant PTP1B catalytic domain at 20 ug/mL. The procedure, abridged:
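Human PTP1B catalytic domain (recombinant) hydrolysing 2 mM pNPP in 50 mM MOPS pH 6.5 at 30 °C. pNP formation followed at 405 nm for 2 min. Initial rate taken from the early linear region. Compounds tested at 20 µg/mL. Result given as percent inhibition.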

As to `COc1ccc(OC)c([C@@H]2O[C@H](Cn3cc(COC(=O)c4cccc(C(=O)OCc5cn(C[C@H]6O[C@@H](c7cc(OC)ccc7OC)[C@H](OC(=O)c7ccccc7)[C@@H](OC(=O)c7ccccc7)[C@@H]6OC(=O)c6ccccc6)nn5)c4)nn3)[C@@H](OC(=O)c3ccccc3)[C@H](OC(=O)c3ccccc3)[C@H]2OC(=O)c2ccccc2)c1`, the IC50 in assay [1] amounted to 870 nM. Moreover, the inhibition in assay [2] was 97.8%.
For the compound `O=C1C=CC(=O)C([C@@H]2O[C@H](Cn3cc(COC(=O)c4cccc(C(=O)OCc5cn(C[C@H]6O[C@@H](C7=CC(=O)C=CC7=O)[C@H](OC(=O)c7ccccc7)[C@@H](OC(=O)c7ccccc7)[C@@H]6OC(=O)c6ccccc6)nn5)c4)nn3)[C@@H](OC(=O)c3ccccc3)[C@H](OC(=O)c3ccccc3)[C@H]2OC(=O)c2ccccc2)=C1`, in assay [1], the 50% inhibitory concentration (IC50) is 620 nM. In addition, in assay [2], the inhibition was 95.8%.
On to `COc1cc([C@@H]2O[C@H](CN3C=C(COC(=O)c4cccc(C(=O)OCC5=CN(C[C@H]6O[C@@H](c7cc(OC)c8ccccc8c7OC)[C@H](OC(C)=O)[C@@H](OC(C)=O)[C@H]6OC(C)=O)NN5)c4)NN3)[C@H](OC(C)=O)[C@H](OC(C)=O)[C@H]2OC(C)=O)c(OC)c2ccccc12`, for which, in assay [2], the inhibition was 7.5%.
For the compound `O=C1C=CC(=O)C([C@@H]2O[C@H](Cn3cc(COC(=O)c4cccc(C(=O)OCc5cn(C[C@H]6O[C@@H](C7=CC(=O)C=CC7=O)[C@H](OC(=O)c7ccccc7)[C@@H](OC(=O)c7ccccc7)[C@H]6OC(=O)c6ccccc6)nn5)c4)nn3)[C@H](OC(=O)c3ccccc3)[C@H](OC(=O)c3ccccc3)[C@H]2OC(=O)c2ccccc2)=C1`, the IC50 in assay [1] was 720 nM. Further, the inhibition in assay [2] is 95.5%.
As to `CC(=O)OC[C@H]1O[C@@H](C2=CC(=O)C=CC2=O)[C@H](OC(C)=O)[C@@H](OC(C)=O)[C@@H]1OC(C)=O`, in assay [1], the half-inhibitory concentration (IC50) was found to be 4850 nM.
On to `CC(=O)O[C@@H]1[C@@H](OC(C)=O)[C@H](C2=CC(=O)c3ccccc3C2=O)O[C@H](Cn2cc(COC(=O)c3cccc(C(=O)OCc4cn(C[C@H]5O[C@@H](C6=CC(=O)c7ccccc7C6=O)[C@H](OC(C)=O)[C@@H](OC(C)=O)[C@@H]5OC(C)=O)nn4)c3)nn2)[C@H]1OC(C)=O`, for which the inhibition in assay [2] worked out at 8.5%.
On the same count and under the same terms, to `COc1cc([C@@H]2O[C@H](CN3C=C(COC(=O)c4cccc(C(=O)OCC5=CN(C[C@H]6O[C@@H](c7cc(OC)c8ccccc8c7OC)[C@H](OC(C)=O)[C@@H](OC(C)=O)[C@@H]6OC(C)=O)NN5)c4)NN3)[C@@H](OC(C)=O)[C@H](OC(C)=O)[C@H]2OC(C)=O)c(OC)c2ccccc12` belongs 12.5%.
Take `COc1ccc(OC)c([C@@H]2O[C@H](Cn3cc(COC(=O)c4cccc(C(=O)OCc5cn(C[C@H]6O[C@@H](c7cc(OC)ccc7OC)[C@H](OC(=O)c7ccccc7)[C@@H](OC(=O)c7ccccc7)[C@H]6OC(=O)c6ccccc6)nn5)c4)nn3)[C@H](OC(=O)c3ccccc3)[C@H](OC(=O)c3ccccc3)[C@H]2OC(=O)c2ccccc2)c1`: in assay [1], the IC50 stood at 880 nM. For the same compound, the inhibition in assay [2] worked out at 98.5%.
Consider `CC(=O)O[C@H]1[C@@H](OC(C)=O)[C@@H](Cn2cc(COC(=O)c3cccc(C(=O)OCc4cn(C[C@H]5O[C@@H](C6=CC(=O)c7ccccc7C6=O)[C@H](OC(C)=O)[C@@H](OC(C)=O)[C@H]5OC(C)=O)nn4)c3)nn2)O[C@@H](C2=CC(=O)c3ccccc3C2=O)[C@@H]1OC(C)=O`, for which the inhibition in assay [2] was determined as 0.8%.
